# Results reported in ChEMBL document CHEMBL1914423, “New imidazo[2,1-b]thiazole derivatives: synthesis, in vitro anticancer evaluation, and in silico studies” (Eur J Med Chem, 2011).
# Columns and labels:
# [1] = test system: UACC-62; assay: Antiproliferative activity against human UACC62 cells after 48 hrs by MTT assay; format: functional, cell-based; conditions: UACC-62, 48 h
# [2] = test system: MOLT-4; assay: Anticancer activity against human MOLT4 cells after 48 hrs by SRB assay; format: functional; conditions: MOLT-4, 48 h
# [3] = test system: RPMI-8226; assay: Anticancer activity against human RPMI8226 cells after 48 hrs by SRB assay; format: functional; conditions: RPMI-8226, 48 h
# [4] = test system: SR; assay: Anticancer activity against human SR cells after 48 hrs by SRB assay; format: functional
# Procedure, shortened: (§1)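 NCI-60 five-dose mode: cells in RPMI 1640 with 5% FBS and 2 mM glutamine, plated at 5000–40,000 cells/well, and preincubated 24 h, with time-zero plates TCA-fixed. Drug given at five concentrations (10-fold or ½-log serial dilutions). Cold TCA fixation 60 min at 4 °C, SRB stain, Tris solubilization, A515. IC50 taken where [(Ti−Tz)/(C−Tz)]×100 = 50.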
# [5] = test system: EKVX; assay: Anticancer activity against human EKVX cells after 48 hrs by SRB assay; format: functional
# Procedure, shortened: (§2)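 NCI five-dose screen. Cells in RPMI 1640 with 5% FBS and 2 mM L-glutamine, seeded at 5000–40,000 cells/well according to doubling time, then pre-incubated 24 h at 37 °C in 5% CO2. Drugs dissolved in DMSO, five concentrations by 10-fold or 1/2-log dilution. Cells fixed with TCA, SRB-stained, A515 read. IC50 solved from [(Ti−Tz)/(C−Tz)]×100 = 50.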
# [6] = test system: HOP-62; assay: Anticancer activity against human HOP62 cells after 48 hrs by SRB assay; format: functional; conditions: HOP-62, 48 h; procedure, shortened: as §2
# [7] = test system: HOP-92; assay: Anticancer activity against human HOP92 cells after 48 hrs by SRB assay; format: functional; conditions: HOP-92, 48 h; procedure, shortened: as §2
# [8] = test system: NCI-H23; assay: Anticancer activity against human NCI-H23 cells after 48 hrs by SRB assay; format: functional; conditions: NCI-H23, 48 h
# [9] = test system: NCI-H322M; assay: Anticancer activity against human NCI-H322M cells after 48 hrs by SRB assay; format: functional
# [10] = test system: NCI-H522; assay: Anticancer activity against human NCI-H522 cells after 48 hrs by SRB assay; format: functional; conditions: NCI-H522, 48 h
# [11] = test system: COLO 205; assay: Anticancer activity against human COLO205 cells after 48 hrs by SRB assay; format: functional; conditions: COLO 205, 48 h; procedure, shortened: as §2
# [12] = test system: HCT-15; assay: Anticancer activity against human HCT15 cells after 48 hrs by SRB assay; format: functional; conditions: HCT-15, 48 h; procedure, shortened: as §2
# [13] = test system: HT-29; assay: Anticancer activity against human HT-29 cells after 48 hrs by SRB assay; format: functional; conditions: HT-29, 48 h; procedure, shortened: as §2
# [14] = test system: SW-620; assay: Anticancer activity against human SW620 cells after 48 hrs by SRB assay; format: functional; conditions: SW-620, 48 h; procedure, shortened: as §1
# [15] = test system: SF-268; assay: Anticancer activity against human SF268 cells after 48 hrs by SRB assay; format: functional; conditions: SF-268, 48 h
# [16] = test system: SF-539; assay: Anticancer activity against human SF539 cells after 48 hrs by SRB assay; format: functional; conditions: SF-539, 48 h
# [17] = test system: SNB-75; assay: Anticancer activity against human SNB75 cells after 48 hrs by SRB assay; format: functional; conditions: SNB-75, 48 h
# [18] = test system: Malme-3M; assay: Anticancer activity against human MALME-3M cells after 48 hrs by SRB assay; format: functional; procedure, shortened: as §2
# [19] = test system: MDA-MB-435; assay: Anticancer activity against human MDA-MB-435 cells after 48 hrs by SRB assay; format: functional; conditions: MDA-MB-435, 48 h; procedure, shortened: as §2
# [20] = test system: SK-MEL-2; assay: Anticancer activity against human SK-MEL-2 cells after 48 hrs by SRB assay; format: functional; conditions: SK-MEL-2, 48 h
# [21] = test system: SK-MEL-28; assay: Anticancer activity against human SK-MEL-28 cells after 48 hrs by SRB assay; format: functional; conditions: SK-MEL-28, 48 h
# [22] = test system: UACC-257; assay: Anticancer activity against human UACC257 cells after 48 hrs by SRB assay; format: functional; conditions: UACC-257, 48 h; procedure, shortened: as §1
# [23] = test system: OVCAR-3; assay: Anticancer activity against human OVCAR3 cells after 48 hrs by SRB assay; format: functional; conditions: OVCAR-3, 48 h
# [24] = test system: OVCAR-8; assay: Anticancer activity against human OVCAR8 cells after 48 hrs by SRB assay; format: functional; conditions: OVCAR-8, 48 h
# [25] = test system: CAKI-1; assay: Anticancer activity against human Caki1 cells after 48 hrs by SRB assay; format: functional; conditions: CAKI-1, 48 h; procedure, shortened: as §2
# [26] = test system: TK-10; assay: Anticancer activity against human TK10 cells after 48 hrs by SRB assay; format: functional; conditions: TK-10, 48 h; procedure, shortened: as §1
# [27] = test system: PC-3; assay: Anticancer activity against human PC3 cells after 48 hrs by SRB assay; format: functional; conditions: PC-3, 48 h
# [28] = test system: MDA-MB-231; assay: Anticancer activity against human MDA-MB-231 cells after 48 hrs by SRB assay; format: functional; conditions: MDA-MB-231, 48 h; procedure, shortened: as §2
# [29] = test system: T47D; assay: Anticancer activity against human T47D cells after 48 hrs by SRB assay; format: functional; procedure, shortened: as §1
# [30] = test system: MDA-MB-468; assay: Anticancer activity against human MDA-MB-468 cells after 48 hrs by SRB assay; format: functional; conditions: MDA-MB-468, 48 h
# [31] = read-out: LC50 (the source's name)
compound,measurement,setting,value
O=C(NCCNc1nccc(-c2c(-c3cccc(O)c3)nc3sccn23)n1)c1ccccc1,IC50,[1],0.211 µM
same,GI50,[2],13.5 µM
same,TGI,[2],74.2 µM
same,CC50,[2]; [31],> 100 µM
same,GI50,[3],6.97 µM
same,TGI,[3],25.3 µM
same,GI50,[4],5.68 µM
same,TGI,[4],50 µM
same,CC50,[4]; [31],> 100 µM
same,GI50,[5],25 µM
same,TGI,[5],> 100 µM
same,GI50,[6],23.5 µM
same,TGI,[6],94.2 µM
same,GI50,[7],2.22 µM
same,TGI,[7],33.2 µM
same,CC50,[7]; [31],> 100 µM
same,GI50,[8],10 µM
same,TGI,[8],30.7 µM
same,GI50,[9],26.3 µM
same,TGI,[9],> 100 µM
same,CC50,[9]; [31],> 100 µM
same,GI50,[10],5.76 µM
same,TGI,[10],25.5 µM
same,CC50,[10]; [31],93.9 µM
same,GI50,[11],3.99 µM
same,TGI,[11],23.8 µM
same,CC50,[11]; [31],> 100 µM
same,GI50,[12],18.8 µM
same,TGI,[12],62.2 µM
same,CC50,[12]; [31],> 100 µM
same,GI50,[13],6.79 µM
same,TGI,[13],38.3 µM
same,CC50,[13]; [31],> 100 µM
same,GI50,[14],18 µM
same,TGI,[14],79.4 µM
same,CC50,[14]; [31],> 100 µM
same,GI50,[15],15.5 µM
same,TGI,[15],87 µM
same,CC50,[15]; [31],> 100 µM
same,GI50,[16],11.3 µM
same,TGI,[16],36.8 µM
same,CC50,[16]; [31],> 100 µM
same,GI50,[17],3.27 µM
same,TGI,[17],28.1 µM
same,CC50,[17]; [31],> 100 µM
same,GI50,[18],0.205 µM
same,CC50,[18]; [31],> 100 µM
same,GI50,[19],0.578 µM
same,TGI,[19],12.8 µM
same,CC50,[19]; [31],71.3 µM
same,GI50,[20],2.94 µM
same,TGI,[20],12.9 µM
same,CC50,[20]; [31],48.8 µM
same,GI50,[21],0.336 µM
same,TGI,[21],99.1 µM
same,CC50,[21]; [31],> 100 µM
same,GI50,[22],0.489 µM
same,TGI,[22],18.5 µM
same,CC50,[22]; [31],> 100 µM
same,GI50,[23],12.3 µM
same,TGI,[23],64.8 µM
same,CC50,[23]; [31],> 100 µM
same,GI50,[24],11.1 µM
same,TGI,[24],78.8 µM
same,CC50,[24]; [31],> 100 µM
same,GI50,[25],5.92 µM
same,TGI,[25],29.6 µM
same,CC50,[25]; [31],> 100 µM
same,GI50,[26],11.7 µM
same,TGI,[26],37.1 µM
same,CC50,[26]; [31],> 100 µM
same,GI50,[27],11.9 µM
same,TGI,[27],65.7 µM
same,CC50,[27]; [31],> 100 µM
same,GI50,[28],7.05 µM
same,TGI,[28],31.5 µM
same,CC50,[28]; [31],> 100 µM
same,GI50,[29],11 µM
same,TGI,[29],49 µM
same,CC50,[29]; [31],> 100 µM
same,GI50,[30],3.6 µM
same,TGI,[30],28.7 µM
same,CC50,[30]; [31],> 100 µM
